Laboratory results as given in ChEMBL document CHEMBL4411272, “Design, synthesis and biological evaluation of AZD9291 derivatives as selective and potent EGFRL858R/T790M inhibitors” (Eur J Med Chem, 2019).

Columns and labels:
[1] = target: Epidermal growth factor receptor (Homo sapiens, UniProt P00533); test: Inhibition of wild-type EGFR (unknown origin) using substrate-biotin by ELISA-based mobility shift assay
[2] = target: Epidermal growth factor receptor (Homo sapiens, UniProt P00533, L858R/T790M); test: Inhibition of EGFR T790M/L858R double mutant (unknown origin) using substrate-biotin by ELISA-based mobility shift assay
Sequence of Epidermal growth factor receptor (Homo sapiens, UniProt P00533, L858R/T790M) (P00533 25-1210 T790M/L858R limits assumed): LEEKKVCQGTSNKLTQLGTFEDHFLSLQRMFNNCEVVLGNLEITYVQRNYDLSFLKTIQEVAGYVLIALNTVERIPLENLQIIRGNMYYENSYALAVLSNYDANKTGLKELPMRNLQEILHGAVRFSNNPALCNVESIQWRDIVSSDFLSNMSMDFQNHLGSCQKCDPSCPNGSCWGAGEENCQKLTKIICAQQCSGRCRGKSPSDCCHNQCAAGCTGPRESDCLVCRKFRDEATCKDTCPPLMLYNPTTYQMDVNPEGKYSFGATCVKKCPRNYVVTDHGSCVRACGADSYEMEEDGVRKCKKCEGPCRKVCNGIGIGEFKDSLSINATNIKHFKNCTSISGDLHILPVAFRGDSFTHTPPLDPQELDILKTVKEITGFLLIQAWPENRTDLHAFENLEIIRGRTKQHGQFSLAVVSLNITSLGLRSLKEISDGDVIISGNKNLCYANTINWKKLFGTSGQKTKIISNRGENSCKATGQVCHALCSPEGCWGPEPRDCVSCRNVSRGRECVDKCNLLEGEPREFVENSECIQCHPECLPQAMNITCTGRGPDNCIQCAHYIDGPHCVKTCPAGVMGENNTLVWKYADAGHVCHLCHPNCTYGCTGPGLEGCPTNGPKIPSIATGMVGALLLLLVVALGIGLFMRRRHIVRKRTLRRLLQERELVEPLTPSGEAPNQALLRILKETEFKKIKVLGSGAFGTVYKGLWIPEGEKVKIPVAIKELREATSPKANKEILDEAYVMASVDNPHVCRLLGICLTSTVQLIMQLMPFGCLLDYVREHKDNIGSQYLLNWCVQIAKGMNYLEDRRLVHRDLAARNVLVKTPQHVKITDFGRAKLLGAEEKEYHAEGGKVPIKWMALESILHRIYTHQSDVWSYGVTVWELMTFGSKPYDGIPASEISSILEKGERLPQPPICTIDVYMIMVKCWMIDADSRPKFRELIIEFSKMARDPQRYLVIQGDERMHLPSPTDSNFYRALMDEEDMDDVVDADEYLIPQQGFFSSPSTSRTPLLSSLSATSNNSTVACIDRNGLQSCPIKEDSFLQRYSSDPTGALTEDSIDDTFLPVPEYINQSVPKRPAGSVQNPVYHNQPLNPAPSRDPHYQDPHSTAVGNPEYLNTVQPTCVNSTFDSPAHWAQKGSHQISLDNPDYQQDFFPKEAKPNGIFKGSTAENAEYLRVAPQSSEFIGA

NCI-H1975 = test: Antiproliferative activity against human NCI-H1975 cells after 72 hrs by MTT assay; type: functional, cell-based; details: NCI-H1975, 72 h
In short: (§1)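 MTT assay; cells grown as monolayers in DMEM or RPMI1640 with 10% FBS at 37 °C, 5% CO2 for 24 h, then compound added for 72 h. MTT at 5 μg/mL for 4 h at 37 °C, formazan dissolved in DMSO, absorbance read at 492 nm with 630 nm reference. Each compound tested three times per line; IC50 from averaged determinations.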

A549 = test: Antiproliferative activity against human A549 cells after 72 hrs by MTT assay; type: functional, cell-based; details: A549, 72 h; in short: as §1
HepG2 = test: Antiproliferative activity against human HepG2 cells after 72 hrs by MTT assay; type: functional, cell-based; details: HepG2, 72 h
In short: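 MTT assay; cells grown as monolayers in DMEM or RPMI1640 with 10% FBS at 37 °C, 5% CO2 for 24 h, then compound added for 72 h. Each compound tested three times per line; IC50 from averaged determinations.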

Homo sapiens = species: Homo sapiens; test: Selectivity ratio of IC50 for wild-type EGFR (unknown origin) to IC50 for EGFR T790M/L858R double mutant (unknown origin)

Sequence of Epidermal growth factor receptor (Homo sapiens, UniProt P00533) (P00533 whole entry): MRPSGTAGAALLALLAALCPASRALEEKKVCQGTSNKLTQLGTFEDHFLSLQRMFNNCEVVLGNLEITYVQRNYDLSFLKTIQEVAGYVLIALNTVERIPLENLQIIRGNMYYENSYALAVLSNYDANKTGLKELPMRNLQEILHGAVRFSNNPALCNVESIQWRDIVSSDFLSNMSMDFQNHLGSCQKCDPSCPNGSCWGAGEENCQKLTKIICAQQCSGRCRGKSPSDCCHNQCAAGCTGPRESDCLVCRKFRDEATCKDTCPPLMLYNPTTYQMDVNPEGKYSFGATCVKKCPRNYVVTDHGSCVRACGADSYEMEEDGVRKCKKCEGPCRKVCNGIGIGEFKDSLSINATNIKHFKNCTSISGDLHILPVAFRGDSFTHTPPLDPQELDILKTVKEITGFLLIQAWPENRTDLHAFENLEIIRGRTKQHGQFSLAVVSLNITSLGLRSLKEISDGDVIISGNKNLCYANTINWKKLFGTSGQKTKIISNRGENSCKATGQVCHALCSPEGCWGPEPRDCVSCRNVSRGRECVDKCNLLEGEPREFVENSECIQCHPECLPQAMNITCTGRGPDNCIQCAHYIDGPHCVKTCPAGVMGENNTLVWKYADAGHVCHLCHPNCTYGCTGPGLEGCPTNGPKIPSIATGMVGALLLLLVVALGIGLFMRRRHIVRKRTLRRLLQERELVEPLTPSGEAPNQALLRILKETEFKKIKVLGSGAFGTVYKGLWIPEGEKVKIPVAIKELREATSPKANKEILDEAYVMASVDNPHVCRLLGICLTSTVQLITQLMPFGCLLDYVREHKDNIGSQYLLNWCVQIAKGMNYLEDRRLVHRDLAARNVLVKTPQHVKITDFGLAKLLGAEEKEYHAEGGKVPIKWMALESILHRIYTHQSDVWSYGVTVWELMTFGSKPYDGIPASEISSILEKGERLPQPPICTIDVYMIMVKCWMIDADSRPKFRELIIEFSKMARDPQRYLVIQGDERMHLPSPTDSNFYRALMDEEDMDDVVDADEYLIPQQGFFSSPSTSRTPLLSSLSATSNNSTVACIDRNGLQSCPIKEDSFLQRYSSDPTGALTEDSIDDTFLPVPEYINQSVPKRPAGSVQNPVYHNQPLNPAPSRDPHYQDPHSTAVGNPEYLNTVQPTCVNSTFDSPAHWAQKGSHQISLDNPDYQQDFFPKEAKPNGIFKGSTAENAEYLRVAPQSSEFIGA

Row | Compound | IC50 [1] [nM] | IC50 [2] [nM] | IC50 (NCI-H1975) [nM] | IC50 (A549) [nM] | IC50 (HepG2) [nM] | Ratio IC50 (Homo sapiens)
1 | COc1cc(N(C)CCN(C)C)c(NC(=O)/C=C\C(C)C)cc1Nc1nc(C)cc(-c2cn(C)c3ccc(F)cc23)n1 | > 2000 | 892 | 8520 | 9080 | 14000 | –
2 | COc1cc(N(C)CCN(C)C)c(NC(=O)C=C(C)C)cc1Nc1nccc(-c2cn(C)c3ccccc23)n1 | 1280 | 209 | 5610 | 4100 | 5660 | 6.1
3 | COc1cc(N(C)CCN(C)C)c(NC(=O)/C=C\C(C)C)cc1Nc1nccc(-c2cn(C)c3ccccc23)n1 | > 2000 | 397 | 1820 | 612 | 4390 | –
4 | COc1cc(N(C)CCN(C)C)c(NC(=O)/C=C\C(C)C)cc1Nc1nccc(-c2cn(C)c3ccc(F)cc23)n1 | 977 | > 2000 | 7360 | 6140 | 3920 | –
5 | C=CC(=O)Nc1cc(Nc2ncc(C#N)c(-c3cn(C)c4ccc(F)cc34)n2)c(OC)cc1N(C)CCN(C)C | > 2000 | > 2000 | 11400 | 9700 | 17500 | –
6 | C=CC(=O)Nc1cc(Nc2ncc(C#N)c(-c3cn(C)c4ccccc34)n2)c(OC)cc1N(C)CCN(C)C | 311 | 25 | 1190 | 308 | 768 | 12.4
7 | CCC/C=C\C(=O)Nc1cc(Nc2nccc(-c3cn(C)c4ccc(F)cc34)n2)c(OC)cc1N(C)CCN(C)C | 12 | 7.5 | 2730 | 1030 | 3400 | 1.6
8 | CC/C=C\C(=O)Nc1cc(Nc2nc(C)cc(-c3cn(C)c4ccc(F)cc34)n2)c(OC)cc1N(C)CCN(C)C | > 2000 | 998 | 10400 | 9150 | 11000 | –
9 | COc1cc(N(C)CCN(C)C)c(NC(=O)/C=C\C(C)C)cc1Nc1ncc(C#N)c(-c2cn(C)c3ccc(F)cc23)n1 | 415 | 360 | 1130 | 185 | 2840 | 1.2
10 | COc1cc(N(C)CCN(C)C)c(NC(=O)C(Cl)=C(Cl)Cl)cc1Nc1nccc(-c2cn(C)c3ccccc23)n1 | > 2000 | > 2000 | > 50000 | > 50000 | > 50000 | –
11 | COc1cc(N(C)CCN(C)C)c(NC(=O)/C=C\C(C)C)cc1Nc1nc(C)cc(-c2cn(C)c3ccccc23)n1 | > 2000 | 38 | 1230 | 1070 | 3550 | –
12 | C=CC(=O)Nc1cc(Nc2nccc(-c3cn(C)c4ccc(F)cc34)n2)c(OC)cc1N(C)CCN(C)C | 8.7 | 0.07 | 254 | 329 | 429 | 124
13 | CCC/C=C\C(=O)Nc1cc(Nc2ncc(C#N)c(-c3cn(C)c4ccccc34)n2)c(OC)cc1N(C)CCN(C)C | 377 | 37 | 823 | 166 | 1680 | 10.2
14 | CCC/C=C\C(=O)Nc1cc(Nc2ncc(C#N)c(-c3cn(C)c4ccc(F)cc34)n2)c(OC)cc1N(C)CCN(C)C | 1060 | 201 | 2420 | 741 | 2010 | 5.3
15 | C/C=C\C(=O)Nc1cc(Nc2nccc(-c3cn(C)c4ccccc34)n2)c(OC)cc1N(C)CCN(C)C | 395 | 52 | 4540 | 660 | 6930 | 7.6
16 | CCC/C=C\C(=O)Nc1cc(Nc2nc(C)cc(-c3cn(C)c4ccc(F)cc34)n2)c(OC)cc1N(C)CCN(C)C | > 2000 | 923 | 12200 | 13300 | 12100 | –
17 | CC/C=C\C(=O)Nc1cc(Nc2nc(C)cc(-c3cn(C)c4ccccc34)n2)c(OC)cc1N(C)CCN(C)C | 1260 | 18 | 1990 | 1080 | 2050 | 69.7
18 | COc1cc(N(C)CCN(C)C)c(NC(=O)/C=C\C(C)C)cc1Nc1ncc(C#N)c(-c2cn(C)c3ccccc23)n1 | 985 | 219 | 1110 | 1100 | 1810 | 4.5
19 | CC/C=C\C(=O)Nc1cc(Nc2nccc(-c3cn(C)c4ccc(F)cc34)n2)c(OC)cc1N(C)CCN(C)C | 684 | 388 | 2600 | 3600 | 5280 | 1.8
20 | C=C(Cl)C(=O)Nc1cc(Nc2nc(C)cc(-c3cn(C)c4ccccc34)n2)c(OC)cc1N(C)CCN(C)C | 83 | 10 | 2230 | 1730 | 3640 | 8.3
21 | C=CC(=O)Nc1cc(Nc2nc(C)cc(-c3cn(C)c4ccc(F)cc34)n2)c(OC)cc1N(C)CCN(C)C | 1090 | 591 | 3830 | 1490 | 4280 | 1.9
22 | C=CC(=O)Nc1cc(Nc2nc(C)cc(-c3cn(C)c4ccccc34)n2)c(OC)cc1N(C)CCN(C)C | 1340 | 93 | 4810 | 2910 | 12600 | 14.5
23 | CCC/C=C\C(=O)Nc1cc(Nc2nccc(-c3cn(C)c4ccccc34)n2)c(OC)cc1N(C)CCN(C)C | 1500 | 203 | 1220 | 808 | 431 | 7.4
24 | CC/C=C\C(=O)Nc1cc(Nc2nccc(-c3cn(C)c4ccccc34)n2)c(OC)cc1N(C)CCN(C)C | 1280 | 177 | 3860 | 1530 | 6670 | 7.2
25 | CC/C=C\C(=O)Nc1cc(Nc2ncc(C#N)c(-c3cn(C)c4ccc(F)cc34)n2)c(OC)cc1N(C)CCN(C)C | > 2000 | > 2000 | 10200 | 4720 | 5880 | –
26 | C=C(Cl)C(=O)Nc1cc(Nc2ncc(C#N)c(-c3cn(C)c4ccccc34)n2)c(OC)cc1N(C)CCN(C)C | 137 | 20 | 1620 | 133 | 115 | 6.9
27 | C=C(F)C(=O)Nc1cc(Nc2nccc(-c3cn(C)c4ccccc34)n2)c(OC)cc1N(C)CCN(C)C | 65 | 6 | 4230 | 2460 | 3790 | 10.8
28 | CC/C=C\C(=O)Nc1cc(Nc2ncc(C#N)c(-c3cn(C)c4ccccc34)n2)c(OC)cc1N(C)CCN(C)C | 387 | 16 | 1150 | 162 | 1360 | 24.2
29 | C=C(Cl)C(=O)Nc1cc(Nc2nccc(-c3cn(C)c4ccccc34)n2)c(OC)cc1N(C)CCN(C)C | 257 | 33 | 1290 | 7520 | 1390 | 7.8
30 | C=CC(=O)Nc1cc(Nc2nccc(-c3cn(C)c4ccccc34)n2)c(OC)cc1N(C)CCN(C)C [OSIMERTINIB] | – | – | […] | 615 | – | –
